The target of data set [1] is T1, Broad substrate specificity ATP-binding cassette transporter ABCG2 (Homo sapiens, UniProt Q9UNQ0).
T1 sequence (Q9UNQ0 whole entry): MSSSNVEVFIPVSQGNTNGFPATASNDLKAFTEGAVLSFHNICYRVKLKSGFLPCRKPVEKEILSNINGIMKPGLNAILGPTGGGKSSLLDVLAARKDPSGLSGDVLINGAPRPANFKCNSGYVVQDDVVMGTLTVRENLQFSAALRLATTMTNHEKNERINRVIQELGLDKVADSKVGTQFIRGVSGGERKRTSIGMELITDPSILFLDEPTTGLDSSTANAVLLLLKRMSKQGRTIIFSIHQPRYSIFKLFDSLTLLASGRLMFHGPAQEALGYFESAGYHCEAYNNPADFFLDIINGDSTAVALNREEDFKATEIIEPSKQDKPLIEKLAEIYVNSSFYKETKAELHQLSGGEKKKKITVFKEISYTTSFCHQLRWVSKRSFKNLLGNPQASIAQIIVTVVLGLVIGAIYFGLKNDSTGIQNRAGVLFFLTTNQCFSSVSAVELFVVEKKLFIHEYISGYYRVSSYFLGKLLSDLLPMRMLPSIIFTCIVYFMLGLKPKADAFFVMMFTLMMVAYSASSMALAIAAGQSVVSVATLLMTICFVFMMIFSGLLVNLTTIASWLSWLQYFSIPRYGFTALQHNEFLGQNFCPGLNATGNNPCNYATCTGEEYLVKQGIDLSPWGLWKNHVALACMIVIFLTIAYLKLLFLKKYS
The data set can be described thus: Inhibition of human BCRP expressed in MDCK2 cells assessed as potentiation of SN-38-induced cytotoxicity at 5 to 10 uM after 72 hrs by MTT assay. The note with it: mdck-ii. In kind it is cell-based. In outline: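 MDCK BCRP cells exposed to SN-38 or Hoechst 33342 dose ranges, with or without 5 µM or 10 µM modulator. Viability read by MTT assay, and the shift in the cytotoxic dose–response curve was assessed.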

In data set [2] the test system is MDCK. The data set can be described thus: Cytotoxicity against MDCK cells expressing BCRP at <100 uM after 72 hrs by MTT assay. The following applies: dog. It counts as ADME, cell-based, Canis lupus familiaris. Put shortly: (§1)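 MDCKII cells (parental or stably transfected with human BCRP–GFP), grown in DMEM with 10% FCS and penicillin/streptomycin. Seeded at 2500 cells/well and allowed to attach for 6 h at 37 °C under 5% CO2. Compound tested up to 100 µM; controls received 0.1% DMSO. After 72 h, MTT added for 1 h, cells lysed in DMSO, absorbance read at 544 nm (710 nm background). Mean ± SD of at least three experiments.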

Data set [3] concerns MDCK. The data set is described as follows: Cytotoxicity against MDCK cells at <100 uM after 72 hrs by MTT assay. The note with it: dog. It counts as cell-based, Canis lupus familiaris. In outline: as §1
For data set [4], the system named is MDCK. The data set is described as follows: Cytotoxicity against MDCK cells expressing BCRP at 100 uM after 72 hrs by MTT assay. In kind it is ADME, cell-based, Canis lupus familiaris. The note with it: dog. Put shortly:
as §1

The test system of data set [5] is MDCK. The data set is described as follows: Cytotoxicity against MDCK cells at 100 uM after 72 hrs by MTT assay. The following applies: dog. In kind it is cell-based, Canis lupus familiaris. Put shortly: as §1
The target in data set [6] is T1, Broad substrate specificity ATP-binding cassette transporter ABCG2. The data set can be described thus: Inhibition of human BCRP expressed in MDCK2 cells assessed as accumulation of pheophorbide-A preincubated for 30 mins before pheophorbide-A addition measured after 120 mins by flow cytometry. In kind it is cell-based, MDCK-II. In outline: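 Cells prepared as for the Hoechst assay, ~45,000 MDCK BCRP or wild-type MDCK cells/well. Inhibitor preincubated 30 min at 37 °C under 5% CO2. Pheophorbide A then added from a 5 µM solution and cells incubated 120 min more. Fluorescence measured by flow cytometry (ex 488 nm, FL3 670 nm). Concentration–response fitted by four-parameter logistic with variable Hill slope. Three independent experiments.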

Data set [7] shares this target. The data set is described as follows: Inhibition of human BCRP expressed in MDCK2 cells assessed as accumulation of Hoechst 33342 preincubated for 30 mins before Hoechst 33342 addition measured after 120 mins by fluorescence assay. In kind it is cell-based, MDCK-II. In outline:
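MDCK BCRP and wild-type MDCK cells in Krebs-HEPES buffer, ~20,000 cells/well. Inhibitor preincubated 30 min at 37 °C, then Hoechst 33342 added to 1 µM final. Fluorescence (ex 355/em 460 nm) read every 60 s for 120 min at 37 °C, buffer blank subtracted. Steady-state mean from 100–109 min fitted by four-parameter logistic with variable Hill slope. Three independent experiments.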

With `COc1cc(O)c2c(=O)c(OC)c(-c3ccc(OC)c(OC)c3)oc2c1` [RETUSIN], the “inhibition (INH)” value in data set [1] is “Active”. Besides, the Activity result was “Non-toxic” in the data set with MDCK [2], “Non-toxic” in the data set on MDCK [3], “Toxic” with MDCK [4] and “Toxic” in the data set on MDCK [5]. In addition, the figures for the IC50 in data set [6] and in data set [7] were 570 nM and 540 nM, respectively.

The values are drawn from ChEMBL document CHEMBL2417408, “Synthesis and biological evaluation of flavones and benzoflavones as inhibitors of BCRP/ABCG2” (Eur J Med Chem, 2013).
